Measurements published in ChEMBL document CHEMBL3286166, “Structure-activity relationships of the truncated norzoanthamines exhibiting collagen protection toward anti-osteoporotic activity” (Bioorg Med Chem, 2014).

Species: Rattus norvegicus
Test: Binding affinity to rat tail type 1 collagen assessed as collagen protection activity against Clostridium histolyticum collagenase-mediated digestion at 10 uM after 180 mins by Sirius red dye based microplate reader analysis relative to norzoanthamine
Method in brief: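 Acid-solubilized rat tail type I collagen diluted to 1.11 mg/mL in 50 mM Tris (pH 7.4) with 100 mM NaCl and 5 mM CaCl₂. Compound in the same buffer added, 5 min at 37 °C. Digestion started with 2 mg/mL Clostridium histolyticum collagenase at 37 °C. Aliquots at 30–180 min stained with Sirius red, 30 min room temperature, then centrifuged. Remaining collagen at 180 min normalized to norzoanthamine; buffer-only negative control; up to five samples per test.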

| Activity [%] | SMILES |
| --- | --- |
| 5 | COC(=O)C[C@@]1(C)[C@H]2C(=O)C[C@@H]3C(=O)C=C(C)C[C@H]3[C@]2(C)C=C2N3C[C@H]4C[C@H](C)C[C@]3(CC[C@]21C)O4 |
| 65 | C[C@H]1C[C@@H]2CN(Cc3ccc4ccccc4c3)[C@H](C1)O2 |
| 17 | CCCCN1CCC[C@@]2(C)[C@]3(C)CCC[C@]12OC(=O)C3 |
| 15 | COCCN1CCC[C@@]2(C)[C@]3(C)CCC[C@]12OC(=O)C3 |
| 25 | COC(=O)c1cccc(CN2C[C@H]3C[C@H](C)C[C@@H]2O3)c1 |
| 45 | CCCCc1ccc(CN2C[C@H]3C[C@H](C)C[C@@H]2O3)cc1 |
| 20 | C[C@H]1C[C@@H]2CN(Cc3ccc(-c4ccccc4)cc3)[C@H](C1)O2 |
| 11 | C[C@@]12CCC[C@]3(OC(=O)C1)N(Cc1ccccc1)CCC[C@@]23C |
| 23 | C[C@H]1C[C@@H]2CN(C(=O)OC(C)(C)C)[C@H](C1)O2 |
| 31 | C[C@H]1C[C@@H]2CN3C4=CCCC[C@]4(C)CC[C@@]3(C1)O2 |
| 25 | COC(=O)c1ccccc1-c1ccc(CN2C[C@H]3C[C@H](C)C[C@@H]2O3)cc1 |
| 76 | C[C@@H]1C[C@H]2CN3[C@@](CC[C@]4(C)[C@@]5(C)CCC[C@@]34OC(=O)C5)(C1)O2 |
| 100 | C[C@H]1C[C@@H]2CN3[C@](CC[C@@]4(C)[C@]5(C)CCC[C@]34OC(=O)C5)(C1)O2 |

| SMILES | Activity [%] |
| --- | --- |
| C[C@H]1C[C@@H]2CN(Cc3ccccc3)[C@H](C1)O2 | 47 |
| C[C@H]1C[C@@H]2CN[C@H](C1)O2 | 31 |
